The text below walks through data of ChEMBL document CHEMBL1122522, “Conformationally restricted retinoids” (1984).

The subject of assay [1] is Cricetinae gen. sp. The experiment in a line: Activity of compound the was expressed as ratio of active hamster tracheal organ cultures(TOC) to the total cultures at 10e-8 M concentration. Type of assay: functional, Cricetulus griseus, Trachea. In short, it runs like this: (§1)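 Tracheal organ cultures came from vitamin A-deficient hamsters. Each culture was scored for reversal of keratinization and reported as active cultures out of total cultures at each retinoid concentration tested (10⁻⁸ to 10⁻¹² M). The protocol followed earlier published methods.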

The subject of assay [2] is Cricetinae gen. sp. The experiment in a line: Activity of compound the was expressed as ratio of active hamster tracheal organ cultures(TOC) to the total cultures at 10e-10 M concentration. Type of assay: functional, Cricetulus griseus, Trachea. The method, boiled down:
as §1

Assay [3] deals with Cricetinae gen. sp. The experiment in a line: Molarity required to effect reversal of keratinization in 50% of cultures. Type of assay: functional, Cricetulus griseus.
Assay [4] relates to Cricetinae gen. sp. The experiment in a line: Activity of compound the was expressed as ratio of active hamster tracheal organ cultures(TOC) to the total cultures at 10e-9 M concentration. Type of assay: functional, Cricetulus griseus, Trachea. The method, boiled down:
as §1

Assay [5] deals with T1, Ornithine decarboxylase (Mus musculus) (UniProt P00860).
T1 sequence (whole entry): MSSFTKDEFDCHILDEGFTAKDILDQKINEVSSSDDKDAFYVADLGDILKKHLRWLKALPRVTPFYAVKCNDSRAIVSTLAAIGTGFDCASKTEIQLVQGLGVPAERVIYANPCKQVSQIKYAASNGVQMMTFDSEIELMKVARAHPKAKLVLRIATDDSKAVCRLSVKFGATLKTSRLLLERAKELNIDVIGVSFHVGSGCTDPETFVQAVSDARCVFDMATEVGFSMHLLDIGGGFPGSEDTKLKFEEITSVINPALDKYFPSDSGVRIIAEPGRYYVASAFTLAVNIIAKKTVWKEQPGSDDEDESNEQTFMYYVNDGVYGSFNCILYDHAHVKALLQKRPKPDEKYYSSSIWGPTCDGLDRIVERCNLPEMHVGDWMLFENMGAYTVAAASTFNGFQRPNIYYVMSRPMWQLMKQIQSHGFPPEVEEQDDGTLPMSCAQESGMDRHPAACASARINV
The experiment in a line: Inhibition of the induction of ornithine decarboxylase in mouse epidermis by the tumor promoter 12-O-tetradecanoylphorbol-13-acetate (ODC) at dose 1.7 nmol.

In assay [6] the target is T1, Ornithine decarboxylase (Mus musculus). The experiment in a line: Inhibition of the induction of ornithine decarboxylase in mouse epidermis by the tumor promoter 12-O-tetradecanoylphorbol-13-acetate (ODC) at dose 17 nmol.
In assay [7] the test system is Cricetinae gen. sp. As to the kind of experiment: Activity of compound the was expressed as ratio of active hamster tracheal organ cultures(TOC) to the total cultures at 10e-10 M concentration; 4/15. Type of assay: functional, Cricetulus griseus, Trachea. Particulars: at 0.0001 µM.
The test system of assay [8] is Cricetinae gen. sp. As to the kind of experiment: Activity of compound the was expressed as ratio of active hamster tracheal organ cultures(TOC) to the total cultures at 10e-11 M concentration; 1/8. Type of assay: functional, Cricetulus griseus, Trachea. Particulars: at 10 pM.
The test system of assay [9] is Cricetinae gen. sp. As to the kind of experiment: Activity of compound the was expressed as ratio of active hamster tracheal organ cultures(TOC) to the total cultures at 10e-8 M concentration; 7/7. Type of assay: functional, Cricetulus griseus, Trachea. Particulars: at 0.01 µM.
Assay [10] relates to Cricetinae gen. sp. As to the kind of experiment: Activity of compound the was expressed as ratio of active hamster tracheal organ cultures(TOC) to the total cultures at 10e-9 M concentration; 14/15. Type of assay: functional, Cricetulus griseus, Trachea. Particulars: at 0.001 µM.
Assay [11] addresses T1, Ornithine decarboxylase (Mus musculus). As to the kind of experiment: TInhibition of the induction of ornithine decarboxylase in mouse epidermis by the tumor promoter 12-O-tetradecanoylphorbol-13-acetate (ODC) at dose 17 nmol.
The subject of assay [12] is Cricetinae gen. sp. The experiment in a line: Activity of compound the was expressed as ratio of active hamster tracheal organ cultures(TOC) to the total cultures at 10e-12 M concentration; 4/15. Type of assay: functional, Cricetulus griseus, Trachea.
The test system of assay [13] is Cricetinae gen. sp. The experiment in a line: Activity of compound the was expressed as ratio of active hamster tracheal organ cultures(TOC) to the total cultures at 10e-10 M concentration; 21/22. Type of assay: functional, Cricetulus griseus, Trachea.
Assay [14] relates to Cricetinae gen. sp. The experiment in a line: Activity of compound the was expressed as ratio of active hamster tracheal organ cultures(TOC) to the total cultures at 10e-11 M concentration; 17/22. Type of assay: functional, Cricetulus griseus, Trachea.
Assay [15] has as its system Cricetinae gen. sp. The experiment in a line: Activity of compound the was expressed as ratio of active hamster tracheal organ cultures(TOC) to the total cultures at 10e-10 M concentration; 3/14. Type of assay: functional, Cricetulus griseus, Trachea. In short, it runs like this:
as §1

The test system of assay [16] is Cricetinae gen. sp. The experiment in a line: Activity of compound the was expressed as ratio of active hamster tracheal organ cultures(TOC) to the total cultures at 10e-8 M concentration; 8/8. Type of assay: functional, Cricetulus griseus, Trachea. In short, it runs like this: as §1
The subject of assay [17] is Cricetinae gen. sp. The experiment in a line: Activity of compound the was expressed as ratio of active hamster tracheal organ cultures(TOC) to the total cultures at 10e-9 M concentration; 8/14. Type of assay: functional, Cricetulus griseus, Trachea. The method, boiled down: as §1
The target of assay [18] is T1, Ornithine decarboxylase (Mus musculus). As to the kind of experiment: Inhibition of the induction of ornithine decarboxylase in mouse epidermis by the tumor promoter 12-O-tetradecanoylphorbol-13-acetate (ODC) at dose 17 nmol * p<0.05.
For assay [19] the target is unchanged. As to the kind of experiment: Inhibition of the induction of ornithine decarboxylase in mouse epidermis by the tumor promoter 12-O-tetradecanoylphorbol-13-acetate (ODC) at dose 1.7 nmol * p<0.02.

In general, inhibition refers to the share of the control response that was lost under treatment. Low readings indicate a response near the control, high ones a response far below the control. With `CC1=C(c2ccc(-c3ccc(C(=O)O)cc3)cc2)C(C)(C)CCC1`, the Activity came out at 7% in assay [1], 2% in assay [2] and 2% in [4]. Besides, the ED50 in [3] was 3e-09. Further, the inhibition in [5] was 34%; in assay [6], 55%.

Regarding `CC1=C(CC/C(C)=C/c2ccc(C(=O)O)cc2)C(C)(C)CCC1`, the Activity in assay [7] is 4 active cultures; in assay [8], 1 active cultures; in [9] it was 7%; in assay [10], 14 active cultures. Besides, the ED50 in assay [3] is recorded as 3e-10. Also, the inhibition was 83% in assay [11] and 45% in assay [5].

Regarding `CC1(C)CCC(C)(C)c2cc(-c3ccc4cc(C(=O)O)ccc4c3)ccc21`, the Activity in assay [12] was determined as 4%; in [13] it was 21%; in assay [14] it was 17%. Moreover, the ED50 in [3] is recorded as 3e-12.

Regarding `C/C(=C\c1ccc(C(=O)O)cc1)c1ccc2c(c1)C1CCC2C1` (stereo not drawn), the Activity in assay [15] worked out at 3%; in [16], 8%; in assay [17], 57%. In addition, the ED50 in assay [3] is recorded as 6e-10. Also, the inhibition in assay [18] stood at 69%; in assay [19] it was 33%.
